Bioassay records as filed in PubChem.
Rows were chosen to be rich in hits. Some 2.7% of all compounds tested hit in one or more screens of this group.
FGF22 binding: shifts melting point of recombinant human FGF22. Q9HCT0. 1.5% of 340,000 active. recombinant FGF22 thermal shift, SYPRO orange fluorescence; percent of sucrose octasulfate shift, DMSO zero. activity (Tm shift, normalised), % at 9.99 µM. AID 651658;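 active means mean Tm shift, scaled 0 neutral to 100 positive control, at about 1.3% or above, every replicate too, limit read from the data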
Target sequence (Q9HCT0 whole entry, looked up): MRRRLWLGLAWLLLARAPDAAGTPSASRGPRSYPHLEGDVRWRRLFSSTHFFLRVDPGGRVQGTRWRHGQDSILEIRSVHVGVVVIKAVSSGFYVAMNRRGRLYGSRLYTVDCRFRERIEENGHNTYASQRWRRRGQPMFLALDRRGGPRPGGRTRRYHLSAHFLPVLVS
CFTR F508del cor: correctors of CFTR F508del function in bronchial epithelial cells; AID 720511; CFBE cells, YFP halide quenching; stimulated with forskolin plus potentiator P3; % fluorescence drop versus neutral controls; 0.36% of 350,000 active; activity (quench increase), % at 7.58 µM;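 active means mean added fluorescence quench of at least 8% versus neutral control, with both replicates also reaching 8%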;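 further: cells transiently co-express mutant CFTR-F508del with the halide-sensitive YFP; corrector assay measuring rescue of mutant channel to the surface after 24 h compound exposure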
S100A4 inh HTS: inhibitors of human S100A4 binding to myosin IIA peptide | 0.14% of 360,000 active | inhibition, % at 10.7 µM | P26447 | S100A4/TAMRA-MyoIIA peptide fluorescence polarization;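 active means mean inhibition of at least 70% across replicates, with every replicate also reaching that level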
Target sequence (P26447 whole entry, looked up): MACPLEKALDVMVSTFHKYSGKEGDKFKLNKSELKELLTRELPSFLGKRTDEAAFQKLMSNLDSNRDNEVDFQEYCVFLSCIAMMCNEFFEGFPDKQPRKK
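Material: S100A4 monomer protein / Buffer or medium: 50 mM HEPES pH 7.2, 10 mM CaCl2, 100 mM KCl / Times: 5 min incubation before reading / Benchmarks: neutral control DMSO, positive control TFP / Reagent: labelled myosin peptide probe, 5 nM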
E-sel inducer: E-selectin induction on HUVECs; AID 686992; 0.37% of 260,000 active; activation, % at 7.58 µM; P16581; HUVEC E-selectin immunofluorescence imaging; normalized: neutral wells 0, TNF-alpha wells 100;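 active means mean E-selectin-positive cell signal at least 10% of the positive control, reached in at least 60% of replicates, without over 20% cell loss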
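Test system: HUVEC | Signal: Immunofluorescence imaging | Read-out: Percent E-selectin-positive cells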
Env fusion inh: blocks HIV Env-driven cell-cell fusion | 1.1% of 360,000 active | AID 651610 | HeLa-JRFL Env/CEM21 cell fusion, luciferase | inhibition, % at 12.3 µM;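 active means mean replicate inhibition score of at least 50 and every replicate individually at or above 50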
Hits are given with their value; 0 = inactive; - = no result shown; ! = a repeat was not active; [ ] = another dose, or the depositor's remark.

SMILES	FGF22 binding	CFTR F508del cor	S100A4 inh HTS	E-sel inducer	Env fusion inh
COc1ccc(S(=O)(=O)N(C)C[C@H]2OCCCC[C@@H](C)Oc3ccc(NC(=O)Nc4cccc5ccccc45)cc3C(=O)N([C@@H](C)CO)C[C@H]2C)cc1	1.5	0	0	0	0
O=C(NN=Cc1c(O)ccc2ccccc12)C1CC1	0	0	0	0	0
Cc1cc2oc(=O)cc(-c3ccccc3)c2c(C)c1-c1ccc(O)cc1	0	9.2	0	-	0
O=C(CN(CC1CCCO1)C(=O)CNS(=O)(=O)c1ccccc1)NCCc1ccccc1 (stereo not given)	0	0	0	0	0
CC(=O)N1CCCCN2[C@H](CO)[C@H](c3ccc(C#Cc4ccccc4F)cc3)[C@@H]2C1	0	0	96.5	0	-
COc1cccc(-c2ccc3n(c2=O)C[C@H]2[C@H](CO)[C@@H](C(=O)N4CCCCC4)N[C@@H]32)c1	0	-	0	0	-
O=C(C[C@@H]1C[C@@H]2c3cc(NS(=O)(=O)c4ccccc4)ccc3O[C@@H]2[C@H](CO)O1)NC1CCCC1	0	0	0	0	-
O=C(NN=C1CCCC1)c1[nH]c2ccc(Cl)cc2c1-c1ccccc1	0	14	0	0	0
COc1ccccc1C/C(N)=N/OC(=O)/C=C/c1ccccc1	43	0	0	0	0
COc1ccc(NC(=S)NCc2ccc3c(c2)OCO3)cc1	43.2	-	0	-	0
COc1cc2c(cc1NC(=S)Nc1cccc(C(F)(F)F)c1)oc1ccccc12	-	-	-	-	0
COCCOC(=O)c1[nH]c2c(c1C)C(=O)CC(c1cccs1)C2 (stereo not given)	0	13.1	0	-	0
CCCNC(=O)C[C@@H]1CC[C@H]2[C@@H](COC[C@H](O)CN2C(=O)Nc2c(C)noc2C)O1	0	0	0	0	-
O=C1Cc2ccccc2C(=O)N1c1ccccc1	0	0	0	-	0
O=C(CCc1ccccc1)Nc1ccccc1C(F)(F)F	44.2	0	0	-	0
CC(C)C(=O)NN(C(=O)c1ccccc1)c1ccccc1	0	0	0	-	0
COc1ccc(S(=O)(=O)NCC2CCCN(Cc3cccnc3)C2)cc1 (stereo not given)	-	0	0	0	0
CN(c1ccccc1)S(=O)(=O)c1ccc(Cl)c(C(=O)Nc2nc3ccccc3[nH]2)c1	-	-	-	0	72
O=C(Cc1ccsc1)OCC(=O)c1ccccc1	0	13.5	0	0	0
COc1ccc(S(=O)(=O)N(C)C[C@H]2Oc3ccc(NC(=O)c4ccncc4)cc3C(=O)N([C@H](C)CO)C[C@@H]2C)cc1	0	0	0	53.6	0
Nc1cc(-c2ccncc2)c[nH]c1=O	0	0	151.7!	0	-
Fc1ccc(NC(=S)NCCc2ccccn2)cc1	43.6	0	0	-	0
Cc1ccc(-c2cn3c(n2)SCC3)cc1	0	0	0	-	0
COc1ccc(CN(C)C[C@H]2OCCCC[C@H](C)Oc3ccc(NC(=O)Cc4ccccc4)cc3C(=O)N([C@@H](C)CO)C[C@@H]2C)cc1	0	0	-	0	0
C[C@@H]1CN([C@@H](C)CO)C(=O)Cc2cc(NS(=O)(=O)c3cn(C)cn3)ccc2O[C@H]1CN(C)S(=O)(=O)c1ccccc1	0	0	0	0	0
Cc1ccc(S(=O)(=O)N(C)C[C@H]2Oc3cc(-c4cccc(F)c4)ccc3S(=O)(=O)N([C@H](C)CO)C[C@H]2C)cc1	0	0	0	0	64[16.7 µM]
COc1ccc(CN(C)C[C@@H]2Oc3ccc(NC(=O)C4CCCCC4)cc3C(=O)N([C@H](C)CO)C[C@@H]2C)cc1	0	0	0	0	0
O=C(N/N=C/c1ccc(O)c(O)c1)C1CC1	0	0	0	-	0
